Test results: ChEMBL document CHEMBL1136766, “Design, synthesis, and biological evaluation of new inhibitors of the endocannabinoid uptake: comparison with effects on fatty acid amidohydrolase” (J Med Chem, 2003)

Assays:
[1] = biological target: T1, Fatty-acid amide hydrolase 1 (Rattus norvegicus, UniProt P97612); experiment: Inhibition of fatty acid amide hydrolase (FAAH) was determined using rat brain homogenates as the enzyme source and [3H]anandamide as substrate; format: tissue-based
T1 sequence (P97612 whole entry): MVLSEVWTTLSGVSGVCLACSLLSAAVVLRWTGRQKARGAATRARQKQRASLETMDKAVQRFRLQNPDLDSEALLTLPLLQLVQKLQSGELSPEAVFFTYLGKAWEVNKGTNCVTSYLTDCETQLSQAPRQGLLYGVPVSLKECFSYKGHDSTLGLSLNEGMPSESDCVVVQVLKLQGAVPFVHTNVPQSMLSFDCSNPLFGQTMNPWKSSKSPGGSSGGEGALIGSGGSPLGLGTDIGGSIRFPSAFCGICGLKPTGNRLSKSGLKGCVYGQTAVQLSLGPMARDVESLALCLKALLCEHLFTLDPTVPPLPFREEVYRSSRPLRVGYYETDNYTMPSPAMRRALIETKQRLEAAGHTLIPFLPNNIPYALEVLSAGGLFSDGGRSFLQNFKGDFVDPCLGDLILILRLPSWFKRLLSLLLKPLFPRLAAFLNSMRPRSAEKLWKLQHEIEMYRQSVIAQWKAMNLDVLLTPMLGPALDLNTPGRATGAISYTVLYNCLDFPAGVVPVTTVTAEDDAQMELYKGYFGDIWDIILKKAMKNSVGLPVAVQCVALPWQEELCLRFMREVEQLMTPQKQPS
In short: (§1)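 Rat brain homogenate without cerebellum, in 10 mM Tris-HCl/1 mM EDTA pH 7.6, incubated 10 min at 37 °C with compound (ethanol carrier). Substrate: anandamide 2 µM final with trace [3H]anandamide labelled in the ethanolamine, plus BSA. Stopped on ice with chloroform/methanol; [3H]ethanolamine in the aqueous phase counted. Eight concentrations from 0.5 to 100 µM, at least three experiments.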

Cannabinoid receptor 2 = Cannabinoid receptor 2 (Homo sapiens, UniProt P34972); experiment: Binding affinity against G protein coupled human Cannabinoid receptor 2 using [3H]CP-55940 in HEK293 EBNA transfected cells; format: cell-based
In short: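 Incubated 90 min at 30 °C with 0.3 nM [3H]CP55940 plus competitor. Filtered and counted by scintillation. IC50 from curve fit, Ki by Cheng-Prusoff. Two to four experiments in triplicate.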

Cannabinoid receptor 1 = Cannabinoid receptor 1 (Rattus norvegicus, UniProt P20272); experiment: Binding affinity against G protein coupled Cannabinoid receptor 1 using [3H]WIN-55212-2 in rat cerebellum membranes; format: cell membranes, Membrane
In short: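 Rat cerebellum membranes washed in 50 mM Tris-HCl pH 7.4, resuspended at about 2 mg/mL protein. Incubated 90 min at 30 °C with 0.5 nM [3H]WIN55212-2 plus competitor in Tris/EDTA/MgCl2/5 mg/mL BSA buffer. Nonspecific binding defined with 10 µM SR141716A. Bound ligand separated by GF/C filtration and counted by scintillation. IC50 from curve fit, Ki by Cheng-Prusoff. Two to four experiments in triplicate.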

[2] = biological target: T2, Fatty-acid amide hydrolase 1 (Rattus norvegicus) (UniProt P97612); experiment: Inhibition of fatty acid amide hydrolase (FAAH) in rat brain homogenates; format: tissue-based; in short: as §1
T2 sequence (whole entry): T1 sequence (P97612 whole entry)

Homo sapiens [3] = organism: Homo sapiens; experiment: Maximum Inhibition of anandamide transport(ANT) was determined against human lymphoma U937 cell at a dose of 50 uM; format: functional, U-937
In short: (§2)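 U937 cells (10^6/mL, RPMI 1640) preincubated 10 min at 37 °C with inhibitor, highest concentration tested 50 µM. Then [3H]anandamide 0.45 nM plus cold anandamide (100 nM final) added for 7 min. Stopped by GF/C filtration and washed with Krebs-HEPES; radioactivity counted. Nonspecific uptake measured at 4 °C. IC50 by curve fit; maximum inhibition is the % inhibition at 50 µM.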

Homo sapiens [4] = organism: Homo sapiens; experiment: Inhibition of [3H]anandamide transport(ANT) in human lymphoma U937 cell; format: functional; settings: U-937; in short: as §2
[5] = biological target: Transient receptor potential cation channel subfamily V member 1 (Rattus norvegicus, UniProt O35433); experiment: Binding affinity against vanilloid receptor 1 (VR1) using [3H]RTX in rat spinal cord membranes; format: cell membranes, Membrane
In short: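 Rat spinal cord membranes (about 1 mg/mL protein) in HEPES/sucrose buffer pH 7.4 with 0.25 mg/mL BSA. Incubated 60 min at 37 °C with 25 pM [3H]RTX plus competitor; nonspecific binding defined with 1 µM RTX. Stopped on ice, α1-acid glycoprotein added, membranes pelleted and counted. Ki by Cheng-Prusoff. Two to four experiments in triplicate.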

[6] = biological target: T2, Fatty-acid amide hydrolase 1 (Rattus norvegicus); experiment: Maximum Inhibition of fatty acid amide hydrolase (FAAH) was determined using rat brain homogenates at 100 uM
In short: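 Rat brain (minus cerebellum) homogenate in 10 mM Tris-HCl, 1 mM EDTA, pH 7.6, incubated 10 min at 37 °C with test agent or ethanol carrier. Substrate: 2 µM final anandamide with trace [3H]anandamide (ethanolamine label), 1% fatty acid free BSA. Stopped on ice plus chloroform/methanol. Aqueous-phase [3H]ethanolamine counted by scintillation. Inhibition read at 100 µM where IC50 fit failed.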

[7] = biological target: T1, Fatty-acid amide hydrolase 1; experiment: Maximum Inhibition of fatty acid amide hydrolase (FAAH) was determined using rat brain homogenates at concentrations ranging from 0.5 to 100 uM; in short: as §1

Sequence of Cannabinoid receptor 2 (P34972 whole entry): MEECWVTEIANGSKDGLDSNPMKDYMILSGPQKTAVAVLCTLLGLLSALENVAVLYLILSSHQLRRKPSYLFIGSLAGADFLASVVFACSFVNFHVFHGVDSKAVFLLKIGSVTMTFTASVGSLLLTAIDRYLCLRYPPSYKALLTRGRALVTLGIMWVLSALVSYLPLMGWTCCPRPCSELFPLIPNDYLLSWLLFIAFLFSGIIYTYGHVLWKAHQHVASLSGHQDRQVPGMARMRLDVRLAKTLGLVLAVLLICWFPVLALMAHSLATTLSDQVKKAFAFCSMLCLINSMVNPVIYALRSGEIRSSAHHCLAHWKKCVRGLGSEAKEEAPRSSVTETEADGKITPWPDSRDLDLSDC
Sequence of Transient receptor potential cation channel subfamily V member 1 (O35433 whole entry): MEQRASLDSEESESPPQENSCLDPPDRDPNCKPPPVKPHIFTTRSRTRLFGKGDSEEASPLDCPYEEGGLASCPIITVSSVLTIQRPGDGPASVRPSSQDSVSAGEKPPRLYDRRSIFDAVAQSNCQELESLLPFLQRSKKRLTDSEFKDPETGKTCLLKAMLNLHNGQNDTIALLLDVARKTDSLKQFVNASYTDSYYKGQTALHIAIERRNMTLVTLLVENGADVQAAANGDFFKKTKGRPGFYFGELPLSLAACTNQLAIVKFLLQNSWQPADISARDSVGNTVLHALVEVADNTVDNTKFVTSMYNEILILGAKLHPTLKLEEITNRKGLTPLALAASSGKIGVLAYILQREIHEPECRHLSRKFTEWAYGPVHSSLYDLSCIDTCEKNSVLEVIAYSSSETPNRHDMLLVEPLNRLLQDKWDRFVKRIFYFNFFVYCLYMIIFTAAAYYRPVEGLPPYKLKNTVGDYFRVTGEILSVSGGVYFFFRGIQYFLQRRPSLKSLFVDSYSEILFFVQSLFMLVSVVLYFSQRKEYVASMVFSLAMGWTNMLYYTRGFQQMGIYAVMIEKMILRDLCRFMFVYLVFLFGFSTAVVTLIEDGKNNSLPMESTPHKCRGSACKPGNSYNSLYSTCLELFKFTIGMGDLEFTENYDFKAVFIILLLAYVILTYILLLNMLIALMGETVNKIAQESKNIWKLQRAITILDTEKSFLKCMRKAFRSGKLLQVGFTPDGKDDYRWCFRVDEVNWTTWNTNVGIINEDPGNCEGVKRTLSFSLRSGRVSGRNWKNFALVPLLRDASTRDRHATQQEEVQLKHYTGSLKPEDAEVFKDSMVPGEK
Sequence of Cannabinoid receptor 1 (P20272 whole entry): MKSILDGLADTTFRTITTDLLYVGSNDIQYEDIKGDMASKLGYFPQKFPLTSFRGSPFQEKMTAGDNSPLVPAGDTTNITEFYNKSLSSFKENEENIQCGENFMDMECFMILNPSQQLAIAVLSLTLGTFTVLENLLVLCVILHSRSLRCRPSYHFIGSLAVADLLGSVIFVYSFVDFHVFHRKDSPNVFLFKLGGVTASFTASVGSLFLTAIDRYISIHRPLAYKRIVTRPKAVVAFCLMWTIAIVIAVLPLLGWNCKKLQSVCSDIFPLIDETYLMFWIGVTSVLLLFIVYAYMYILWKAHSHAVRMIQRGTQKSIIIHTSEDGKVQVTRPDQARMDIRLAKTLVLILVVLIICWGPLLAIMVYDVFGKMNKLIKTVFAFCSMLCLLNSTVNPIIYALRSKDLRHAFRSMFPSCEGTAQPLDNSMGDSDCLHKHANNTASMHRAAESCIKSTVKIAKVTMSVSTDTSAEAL

SMILES	IC50 [1] [µM]	Ki (Cannabinoid receptor 2) [µM]	Ki (Cannabinoid receptor 1) [µM]	Max inhibition [2] [%]	Max inhibition (Homo sapiens [3]) [%]	IC50 (Homo sapiens [4]) [µM]	Ki [5] [µM]	Max inhibition [6] [%]	IC50 [7] [µM]
CCCCC/C=C\C/C=C\C/C=C\C/C=C\CCCC(=O)OCc1ccsc1	84	> 5	> 5	100	>85	–	–	–	–
CCCCC/C=C\C/C=C\C/C=C\C/C=C\CCCC(=O)OCC1CCOC1 (centres undefined)	113	> 10	> 5	100	>85	–	–	–	–
CCCCC/C=C\C/C=C\C/C=C\C/C=C\CCCC(=O)NCCc1ccsc1	–	> 1	> 1	–	60	1.3	< 5	–	–
CCCCC/C=C\C/C=C\C/C=C\C/C=C\CCCC(=O)O[C@@H](C)c1ccco1	> 120	> 5	> 1	–	55	–	> 5	24	–
CCCCC/C=C\C/C=C\C/C=C\C/C=C\CCCC(=O)N(Cc1cccs1)Cc1cccs1	–	> 1	> 1	–	>85	16	> 5	–	–
CCCCC/C=C\C/C=C\C/C=C\C/C=C\CCCC(=O)NC(C)c1ccco1 (centres undefined)	36	> 5	> 5	75	>85	21	> 5	–	–
CCCCC/C=C\C/C=C\C/C=C\C/C=C\CCCC(=O)O[C@H](C)c1ccco1	> 120	> 5	> 1	–	37	–	> 5	19	–
CCCCC/C=C\C/C=C\C/C=C\C/C=C\CCCC(=O)OCc1cccs1	12	> 5	> 5	80	–	–	–	–	–
CCCCC/C=C\C/C=C\C/C=C\C/C=C\CCCC(=O)NCc1cccs1	112	> 10	–	100	>85	–	–	–	–
CCCCC/C=C\C/C=C\C/C=C\C/C=C\CCCC(=O)NCc1cccn1C	–	–	–	–	>85	–	–	–	–
CCCCC/C=C\C/C=C\C/C=C\C/C=C\CCCC(=O)OCc1ccoc1	103	> 5	> 5	100	>85	–	–	–	–
CCCCC/C=C\C/C=C\C/C=C\C/C=C\CCCC(=O)OC(C)c1ccco1 (centres undefined)	> 120	> 1	> 1	–	70	–	> 5	45	–
CCCCC/C=C\C/C=C\C/C=C\C/C=C\CCCC(=O)OCc1ccco1	53	> 5	> 5	100	>85	–	–	–	–
CCCCC/C=C\C/C=C\C/C=C\C/C=C\CCCC(=O)NCCc1ccco1	> 120	> 1	> 5	–	>85	12.8	> 5	38	–
CCCCC/C=C\C/C=C\C/C=C\C/C=C\CCCC(=O)NC(C)Cc1ccsc1 (centres undefined)	> 120	> 1	> 1	37	78	21	< 5	–	–
CCCCC/C=C\C/C=C\C/C=C\C/C=C\CCCC(=O)Nc1ccc(O)cc1	3.7	–	–	100	>85	–	–	–	–
CCCCC/C=C\C/C=C\C/C=C\C/C=C\CCCC(=O)NC(C)Cc1cccs1 (centres undefined)	15	> 1	> 1	36	66	22	< 5	–	–
CCCCC/C=C\C/C=C\C/C=C\C/C=C\CCCC(=O)N(C)Cc1ccoc1	> 120	> 1	> 1	–	>85	111	–	–	24
CCCCC/C=C\C/C=C\C/C=C\C/C=C\CCCC(=O)OCCc1cccs1	24	> 5	> 1	68	>85	12	> 5	–	–
CCCCC/C=C\C/C=C\C/C=C\C/C=C\CCCC(=O)NCCc1cccs1	102	> 1	3	100	>85	19	> 5	–	–
CCCCC/C=C\C/C=C\C/C=C\C/C=C\CCCC(=O)NCc1ccco1	34	> 5	> 5	100	>85	–	–	–	–
CCCCC/C=C\C/C=C\C/C=C\C/C=C\CCCC(=O)NCC1CCCO1 (centres undefined)	44	> 5	> 5	47	>85	–	–	–	–
CCCCC/C=C\C/C=C\C/C=C\C/C=C\CCCC(=O)SCc1ccco1	> 120	> 5	> 5	36	>85	9	> 5	–	–
CCCCC/C=C\C/C=C\C/C=C\C/C=C\CCCCNCc1ccoc1	29	> 1	> 1	57	>85	–	> 5	–	–
CCCCC/C=C\C/C=C\C/C=C\C/C=C\CCCC(=O)OCC1CCCO1 (centres undefined)	> 120	> 5	> 5	23	>85	–	–	–	–
CCCCC/C=C\C/C=C\C/C=C\C/C=C\CCCC(=O)NCc1ccsc1	12	> 1	> 1	76	>85	5	> 5	–	–
CCCCC/C=C\C/C=C\C/C=C\C/C=C\CCCC(=O)OCCc1ccsc1	28	> 5	> 1	100	75	26	> 5	–	–
CCCCC/C=C\C/C=C\C/C=C\C/C=C\CCCC(=O)NCCc1ccoc1	–	0.4	> 1	–	>85	3.3	> 5	–	–
CCCCC/C=C\C/C=C\C/C=C\C/C=C\CCCC(=O)NCc1ccoc1	30	–	4.7	100	>85	–	–	–	–
